How the values were obtained:
[1] = melting temperature; fluorescence melt of hairpins on a sequencing array, two-state fit, raised by 9.35 °C to match UV melts; details: sodium 0.088 M
Procedure, shortened: (§1)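 Two-state fits, bootstrapped, provided melting temperature and folding enthalpy from Cy3 fluorescence normalised to pre-quench Cy3 and to control constructs. Library hairpins with annealed Cy3 and quencher oligos were imaged on a sequenced MiSeq flow cell in 50 mM Na-HEPES pH 8.0, 25 mM NaCl, at 2.5 °C intervals up to 60 °C. Four replicates were combined with inverse-variance weighting. A 9.35 °C upward shift was applied to fitted temperatures to match UV melts.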

[2] = folding enthalpy; higher = less favourable; fluorescence melt of hairpins on a sequencing array, two-state fit; details: sodium 0.088 M
Procedure, shortened: as §1

Sequence	Tm [1] [°C]	folding enthalpy [2] [kcal/mol]
GCCAAAGGAAACTTTGGC (((((((....)))))))	64	-44.4
GCCAACGAAAGTTGAGGC ((((((....)))..)))	48.5	-19.4
GCCAACGGAAACGCTGGC ((((.((....)).))))	52	-40
GCCAACGGAAACGTTGAC (.(((((....))))).)	46.5	-16.5
GCCAAGACGAAAGTCGGC (((..(((....))))))	54.6	-23.7
GCCAAGCGAAAGCAGGGC (((..((....))..)))	60.4	-26.4
GCCAAGCGAAAGCATTGC ((.(.((....)).).))	32.5	-11.2
GCCAAGCGAAAGCCCGGC (((..((....))..)))	45.8	-20.7
GCCAAGCGAAAGCCTAGC ((.(.((....)).).))	31.2	-9.82
GCCAAGCGAAAGCTCTGC ((..(((....)))..))	31.2	-11.4
GCCAAGCGAAAGCTGAGC ((..(((....)))..))	47.7	-15.3
GCCAAGCGAAAGCTGGC (((.(((....))))))	68.5	-28.3
GCCAAGCGAAAGCTTCGC ((.((((....)))).))	50.4	-16.8
GCCAAGGCGAAAGCCGGC (((..(((....))))))	65.8	-15.7
GCCAAGGGAAACCCTGGC ((((.((....)).))))	52.2	-31.9
GCCAATGGAAACATTGGC (((((((....)))))))	67.8	-38.3
GCCAATTCGAAAGAAGGC (((..(((....))))))	38	-20.6
GCCACAACGAAAGTTGGC (((..(((....))))))	48.5	-15.3
GCCACACGAAAGTGGGC (((.(((....))))))	60.4	-24.6
GCCACGCGAAAGCAAGGC (((..((....))..)))	57.2	-22.9
GCCACGCGAAAGCAGGGC (((..((....))..)))	61.6	-23.5
GCCACGCGAAAGCATAGC ((.(.((....)).).))	26.7	-9.06
GCCACGCGAAAGCGGCGC ((..(((....)))..))	60.8	-15.9

Sequence	Tm [1] [°C]	folding enthalpy [2] [kcal/mol]
GCCACGCGAAAGCGTAGC ((.((((....)))).))	55.8	-16.9
GCCACTACGAAAGTAGGC (((..(((....))))))	41.5	-13.1
GCCACTCCGAAAGGAGGC (((..(((....))))))	43.9	-8.62
GCCACTCGAAAGAGAGGC (((.(((....))).)))	60	-39.1
GCCAGACGAAAGTCCGGC (((.(((....))).)))	60.1	-27.6
GCCAGACGAAAGTCGGGC (((.(((....))).)))	68.6	-34
GCCAGAGGAAACTCCGGC (((.(((....))).)))	45.6	-24.4
GCCAGAGGAAACTTTGGC ((((.((....)).))))	47.4	-32.8
GCCAGATCGAAAGATGGC (((..(((....))))))	48.2	-27.4
GCCAGCGAAAGCTCGGC ((((((....))).)))	60.8	-28.4
GCCAGCGAAAGCTCGGGC ((((((....)))..)))	52.3	-20.4
GCCAGCGAAAGCTCTGGC ((((((....)))..)))	50.6	-24.5
GCCAGCGAAAGCTTCGGC ((((((....)))..)))	47.8	-23.7
GCCAGCGAAAGCTTTGGC ((((((....)))..)))	51.4	-23.8
GCCAGCGGAAACACCGGC (((.(.(....).).)))	27.6	-10.2
GCCAGCGGAAACGCCGGC (((.(((....))).)))	57.1	-26.3
GCCAGGCCGAAAGGCGGC (((..(((....))))))	64.9	-18.4
GCCAGGCGAAAGCATCGC ((.(.((....)).).))	36.1	-8.22
GCCAGGCGAAAGCCCCGC ((..(((....)))..))	28.1	-11.6
GCCAGGCGAAAGCCCGGC (((.(((....))).)))	66.2	-24.5
GCCAGGCGAAAGCCGTGC ((..(((....)))..))	50	-13.6
GCCAGGCGAAAGCCTCGC ((.((((....)))).))	54	-17.4
GCCAGGCGAAAGCTTCGC ((.(.((....)).).))	40.5	-8.82

Sequence	Tm [1] [°C]	folding enthalpy [2] [kcal/mol]
GCCAGGGGAAACCTTGGC ((((.((....)).))))	53.4	-43.9
GCCAGTCCGAAAGGAGGC (((..(((....))))))	44.4	-22.1
GCCATAACGAAAGTTGGC (((..(((....))))))	49.3	-30.9
GCCATACGAAAGTAAGGC (((.(((....))).)))	52.6	-35.1
GCCATAGGAAACCATGGC (((((.(....).)))))	47.7	-34.2
GCCATCCCGAAAGGGGGC (((..(((....))))))	51.8	-18.1
GCCATCCGAAAGGACGGC (((.(((....))).)))	55.7	-40.2
GCCATCGAAAGATCAGGC ((((((....)))..)))	37.7	-24.9
GCCATCGAAAGATCGGGC ((((((....)))..)))	41.6	-25.1
GCCATCGAAAGATCTGGC ((((((....)))..)))	36.1	-25.9
GCCATCGAAAGATGGGC ((((((....))).)))	63.2	-15.4
GCCATCGAAAGATGGGGC ((((((....)))..)))	54.4	-12.8
GCCATCGCGAAAGCGGGC (((..(((....))))))	53.9	-17.4
GCCATCGGAAACGACGGC (((.(((....))).)))	52.1	-35.5
GCCATGCCGAAAGGCGGC (((..(((....))))))	59.2	-18.6
GCCATGCGAAAGCAAGGC (((.(((....))).)))	60.5	-42.6
GCCATGCGAAAGCAGGC (((.(((....))))))	64.4	-21.8
GCCATGCGAAAGCATTGC ((.((((....)))).))	54	-21.2
GCCATGCGAAAGCCCGGC (((..((....))..)))	43.1	-22.9
GCCATGCGAAAGCCGGGC (((..((....))..)))	55.3	-26.1
GCCATGCGAAAGCGGGGC (((..((....))..)))	65.3	-35
GCCATGCGAAAGCTAGGC (((..((....))..)))	62.2	-27.3
GCCATGCGAAAGCTTCGC ((.(.((....)).).))	47.3	-8.18

Sequence	Tm [1] [°C]	folding enthalpy [2] [kcal/mol]
GCCATGGGAAACCACAGC ((..(((....)))..))	26.9	-12.7
GCCATGGGAAACCATGAC (.(((((....))))).)	41	-19.5
GCCATGGGAAACCGTGGC ((((.((....)).))))	59	-40.6
GCCATTCGAAAGAACGGC (((.(((....))).)))	49.6	-40.1
GCCCAACGAAAGTTTGGC (((.(((....))).)))	50.2	-28.1
GCCCAAGCGAAAGCTGGC (((..(((....))))))	53.6	-17.6
GCCCAAGGAAACTCGGGC ((((.((....)).))))	48.8	-26.9
GCCCAAGGAAACTTGGAC (.(((((....))))).)	38	-19.6
GCCCACGAAAGTGCAGGC ((((((....)))..)))	50.1	-28.1
GCCCACGAAAGTGCTGGC ((((((....)))..)))	47.4	-18.9
GCCCACGAAAGTGGCGGC ((((((....)))..)))	57.6	-14
GCCCACGAAAGTGGTGGC ((((((....)))..)))	55.4	-13.8
GCCCACGGAAACACGGGC ((((..(....)..))))	46.5	-24.4
GCCCACGGAAACGCGGAC (.((.((....)).)).)	32.8	-18.4
GCCCAGCGAAAGCAAGGC (((..((....))..)))	56.9	-18.5
GCCCAGCGAAAGCCCGGC (((..((....))..)))	47.1	-15.6
GCCCAGCGAAAGCGAGGC (((..((....))..)))	62.7	-20.6
GCCCAGCGAAAGCGGAGC ((.(.((....)).).))	53.1	-12.7
GCCCAGCGAAAGCTTCGC ((..(((....)))..))	40.3	-6.41
GCCCAGGCGAAAGCCGGC (((..(((....))))))	62	-10.1
GCCCAGGGAAACCCGGGC ((((.((....)).))))	57.8	-37.4

— the array DNA melting data of Ke et al. (doi:10.1101/2024.01.08.574731)
